Assay results: paper PMC8286339 (ACS chemical biology, 2021)
NAH = SAM mimic in which the sulfonium ion is replaced by a nitrogen atom; C3 = 3-carbon linker to the N-terminal alpha-amine

Experiments:
NTMT1 [1] = target: T1, NTMT1 (Homo sapiens, UniProt Q9BV86); details: read-out: Ki, app; previously developed NTMT1 bisubstrate inhibitors; cited from earlier work
T1 sequence (Q9BV86 1-223): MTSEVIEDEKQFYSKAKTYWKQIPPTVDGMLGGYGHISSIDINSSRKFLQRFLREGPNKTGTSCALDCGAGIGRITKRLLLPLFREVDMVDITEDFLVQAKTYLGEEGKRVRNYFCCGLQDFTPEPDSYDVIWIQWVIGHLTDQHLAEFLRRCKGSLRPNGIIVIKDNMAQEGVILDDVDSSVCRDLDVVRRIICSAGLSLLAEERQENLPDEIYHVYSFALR

[2] = target: protein N-terminal methyltransferase 1 (NTMT1), purified recombinant (human) (UniProt Q9BV86); assay: SAHH-coupled fluorescence enzyme inhibition assay
[3] = target: T2, HemK2/KMT9-Trm112 complex (Homo sapiens, UniProt Q9Y5N5); assay: HemK2-Trm112 methylation inhibition assay; type: biochemical; details: read-out: inhibition of activity
T2 sequence (Q9Y5N5 1-214): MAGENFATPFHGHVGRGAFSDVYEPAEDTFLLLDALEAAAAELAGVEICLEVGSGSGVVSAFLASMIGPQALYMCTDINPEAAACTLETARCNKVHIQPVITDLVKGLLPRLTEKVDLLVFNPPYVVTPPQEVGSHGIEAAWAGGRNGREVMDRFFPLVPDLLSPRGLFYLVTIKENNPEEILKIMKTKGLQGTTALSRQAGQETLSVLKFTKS
T2 sequence (Q9UI30 1-125 partner): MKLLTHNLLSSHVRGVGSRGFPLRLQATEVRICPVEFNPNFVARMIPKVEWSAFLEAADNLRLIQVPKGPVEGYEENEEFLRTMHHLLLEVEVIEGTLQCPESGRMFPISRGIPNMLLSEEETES

NTMT1 [4] = target: T1, NTMT1; assay: Pull-down from HeLa cell lysates with immobilized probe, anti-NTMT1 Western blot; type: binding; details: 700 mM NaCl wash
How it was run: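 Lysate was incubated overnight with probe-loaded streptavidin resin, optionally with competitor (10 mM stock) added first; resin alone served as control. Washes used IP buffer, then 700 mM NaCl. Boiled-bead eluates were run on SDS-PAGE and blotted with anti-NTMT1 (1:1000, 4°C overnight) and HRP secondary, with ECL detection.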

NTMT1 [5] = target: T1, NTMT1; type: binding; details: probe immobilized on streptavidin beads
How it was run: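 Biotinylated probe (100 µM) was loaded overnight onto streptavidin resin in 20 mM Tris, 50 mM KCl, pH 7.5. Purified NTMT1 was bound for 4 h in the same buffer plus 1 mM DTT, then washed until no protein was detected. Elution was stepwise with 500 mM, 1 M, 2 M and 4 M NaCl, moving to the next step once eluate protein approached 0 mg/mL.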

Row | Compound | Ki [2] | Ki (NTMT1 [1]) | also measured
1 | CC[C@H](C)[C@H](NC(=O)[C@H](CCCNC(=N)N)NC(=O)[C@H](CCCCN)NC(=O)[C@@H]1CCCN1C(=O)CNCCCCN(CC[C@H](N)C(=O)O)C[C@H]1O[C@@H](n2cnc3c(N)ncnc32)[C@H](O)[C@@H]1O)C(=O)N[C@@H](C)C(N)=O [NAH-C4-GPKRIA] | – | 0.13 ± 0.04 nM | –
2 | Nc1ncnc2c1ncn2[C@@H]1O[C@H](C[C@@H](N)CC[C@H](N)C(=O)O)[C@@H](O)[C@H]1O [sinefungin] | – | – | inhibition at 100 µM [3]: ~50%
3 | NAH-C3-GPKK-biotin [Probe 6] | – | – | enrichment of NTMT1 from HeLa cell lysates (NTMT1 [4]): enriched; salt concentration at which NTMT1 was eluted off the probe (NTMT1 [5]): 4 M NaCl
4 | NAH-C3-PPKRIA ({NAH-C3}-PPKRIA-NH2) | – | 39 ± 10 nM | –

More lines, main results first:

Row | Ki [2] | Compound | Ki (NTMT1 [1]) | also measured
5 | 41 nM | NAH-C3-GPK (compound 3) (peptide) | – | –
6 | 44 nM | NAH-C4-GPK (compound 4) (peptide) | – | –
